{
  "source": "ChEMBL document CHEMBL1125276",
  "about": "(J Med Chem, 1991)",
  "key": {"L1210": {"tested_on": "L1210", "test": "Tested for the inhibition of L1210 cell proliferation.", "format": "functional, cell-based", "details": "Mus musculus", "summary_of_the_method": "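L1210 cells were grown in RPMI 1640 with 10% FCS, 2 mM L-glutamine and 10 mM HEPES (pH 7.4). Exponential-phase cells (10^5 cells/mL) were exposed for 24 h to 5 drug concentrations in triplicate, then pulsed 3 h with 0.5 µCi/mL [3H]thymidine. Cells were harvested onto filters and counted. IC50 is 50% inhibition of incorporation versus untreated cells, given as the mean of 2–5 independent experiments.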"}, "P388 [1]": {"tested_on": "P388", "test": "Compound was tested for T/C range at optimal dose of 1.5 mg/kg for antitumor activity against P388 leukemia cells in mice.", "format": "functional, Mus musculus"}, "P388 [2]": {"tested_on": "P388", "test": "Long-term survivors (LTS) for 60 days at optimal dose of 1.5 mg/kg for antitumor activity against P388 leukemia cells in 6 mice.", "format": "functional, Mus musculus"}, "P388 [3]": {"tested_on": "P388", "test": "Compound was tested for T/C range at optimal dose of 8.00 mg/kg for antitumor activity against P388 leukemia cells in mice.", "format": "functional, Mus musculus"}, "P388 [4]": {"tested_on": "P388", "test": "Long-term survivors (LTS) for 60 days at optimal dose of 8.00 mg/kg for antitumor activity against P388 leukemia cells in 5 mice.", "format": "functional, Mus musculus"}},
  "data": [
    {"compound": "CCOP(=O)(OCC)C(CC(C)C)NC(=O)[C@@]1(O)[C@H](O)[C@]2(CC)C=CCN3CC[C@@]4(c5cc([C@@]6(C(=O)OC)C[C@@H]7CN(CCc8c6[nH]c6ccccc86)C[C@](O)(CC)C7)c(OC)cc5N(C)[C@@H]14)[C@@H]32", "note": "(mixture of isomers)", "values": [
      {"measurement": "IC50", "setting": "L1210", "value": 3.13, "unit": "nM"},
      {"measurement": "T/C", "setting": "P388 [1]", "value": 261, "unit": "%"},
      {"measurement": "LTS", "setting": "P388 [2]", "value": 1}
    ]},
    {"compound": "CCOP(=O)(OCC)[C@H](Cc1ccccc1)NC(=O)[C@@]1(O)[C@H](O)[C@]2(CC)C=CCN3CC[C@@]4(c5cc([C@@]6(C(=O)OC)C[C@@H]7CN(CCc8c6[nH]c6ccccc86)C[C@](O)(CC)C7)c(OC)cc5N(C)[C@@H]14)[C@@H]32", "values": [
      {"measurement": "IC50", "setting": "L1210", "value": 9.64, "unit": "nM"},
      {"measurement": "T/C", "setting": "P388 [3]", "value": 229, "unit": "%"},
      {"measurement": "LTS", "setting": "P388 [4]", "value": 0}
    ]}
  ]
}
